Values joined by “and” are separate entries in the source; they are usually repeats but may differ in a detail not shown here. Equal entries are not always repeated.
System: Fibroblast
Test: Multiplex assay against human fibroblast
Format: toxicity, cell-based
Method in brief: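 Values for tubulin, mitochondrial-mass and membrane-permeability phenotypes are per cents of cells with healthy nuclei. These cells were identified by CellPathfinder machine-learning gating of live cells that had been stained at seeding with Hoechst33342, BioTracker Green Microtubule Cytoskeleton Dye, MitoTracker Red and Annexin V Alexa Fluor 680 and imaged on a CQ1 microscope at 37°C and 5% CO2 after compound addition. The gating first set Hoechst high-intensity objects apart from normal cells, then split normal cells into healthy, pyknosed or fragmented nuclei, and pyknosed cells into mitotic or apoptotic.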

[1] = 12 h, 1 µM, compound concentration 1 uM, replicate 1
[2] = 12 h, 1 µM, compound concentration 1 uM, replicate 2
[3] = 12 h, 10 µM, compound concentration 10 uM, replicate 1
[4] = 12 h, 10 µM, compound concentration 10 uM, replicate 2
[5] = 24 h, 1 µM, compound concentration 1 uM, replicate 1
[6] = 24 h, 1 µM, compound concentration 1 uM, replicate 2
[7] = 24 h, 10 µM, compound concentration 10 uM, replicate 1
[8] = 24 h, 10 µM, compound concentration 10 uM, replicate 2

CCC1=C[C@@H]2C[N@](C1)Cc1c([nH]c3ccccc13)[C@@](C(=O)OC)(c1cc3c(cc1OC)N(C)[C@H]1[C@@](O)(C(=O)OC)[C@H](OC(C)=O)[C@]4(CC)C=CCN5CC[C@]31[C@@H]54)C2.O=C(O)C(O)C(O)C(=O)O.O=C(O)C(O)C(O)C(=O)O [VINORELBINE TARTRATE]
Population Apoptotic (%) [1]: 63% and 65%
Population Fragmented Nuclei (%) [1]: 27% and 51%
Population Healthy Nuclei (%) [1]: 48% and 34%
Population Hoechst High Intensity Objects (%) [1]: 16% and 26%
Population Mitochondria Different-Phenotype (%) [1]: 14% and 9%
Population Mitotic Cells (%) [1]: 36% and 34%
Population Normal (%) [1]: 83% and 73%
Population Pyknosed Nuclei (%) [1]: 23% and 14%
Population Tubulin-Different-Phenotype (%) [1]: 8% and 4%
Total Cell Count [1]: 151 and 452
Population Apoptotic (%) [2]: 100% and 80%
Population Fragmented Nuclei (%) [2]: 79% and 75%
Population Healthy Nuclei (%) [2]: 18% and 15%
Population Hoechst High Intensity Objects (%) [2]: 44% and 38%
Population Membrane Permeable-Phenotype (%) [2]: 22% and 0%
Population Mitochondria Different-Phenotype (%) [2]: 0%
Population Mitotic Cells (%) [2]: 0% and 20%
Population Normal (%) [2]: 55% and 61%
Total Cell Count [2]: 86 and 94
Population Apoptotic (%) [3]: 67% and 68%
Population Fragmented Nuclei (%) [3]: 46% and 27%
Population Healthy Nuclei (%) [3]: 39% and 50%
Population Hoechst High Intensity Objects (%) [3]: 18%
Population Membrane Permeable-Phenotype (%) [3]: 6% and 4%
Population Mitochondria Different-Phenotype (%) [3]: 13% and 6%
Population Mitotic Cells (%) [3]: 32% and 31%
Population Normal (%) [3]: 81%
Population Pyknosed Nuclei (%) [3]: 13% and 22%
Population Tubulin-Different-Phenotype (%) [3]: 3%
Total Cell Count [3]: 353 and 227
Population Apoptotic (%) [4]: 50% and 60%
Population Fragmented Nuclei (%) [4]: 59% and 69%
Population Healthy Nuclei (%) [4]: 31% and 24%
Population Hoechst High Intensity Objects (%) [4]: 32% and 26%
Population Membrane Permeable-Phenotype (%) [4]: 17% and 0%
Population Mitochondria Different-Phenotype (%) [4]: 17% and 10%
Population Mitotic Cells (%) [4]: 50% and 40%
Population Normal (%) [4]: 67% and 73%
Population Pyknosed Nuclei (%) [4]: 8% and 6%
Population Tubulin-Different-Phenotype (%) [4]: 13% and 0%
Total Cell Count [4]: 107 and 111
Population Apoptotic (%) [5]: 73% and 63%
Population Fragmented Nuclei (%) [5]: 54% and 33%
Population Healthy Nuclei (%) [5]: 31% and 50%
Population Hoechst High Intensity Objects (%) [5]: 25% and 18%
Population Mitochondria Different-Phenotype (%) [5]: 8% and 7%
Population Mitotic Cells (%) [5]: 26% and 36%
Population Normal (%) [5]: 74% and 81%
Population Pyknosed Nuclei (%) [5]: 13% and 16%
Population Tubulin-Different-Phenotype (%) [5]: 4% and 3%
Population Fragmented Nuclei (%) [6]: 76% and 77%
Population Healthy Nuclei (%) [6]: 20% and 15%
Population Hoechst High Intensity Objects (%) [6]: 44% and 34%
Population Mitochondria Different-Phenotype (%) [6]: 22% and 9%
Population Mitotic Cells (%) [6]: 100% and 40%
Population Normal (%) [6]: 55% and 65%
Population Pyknosed Nuclei (%) [6]: 2% and 6%
Population Tubulin-Different-Phenotype (%) [6]: 22% and 9%
Total Cell Count [6]: 77 and 110
Population Apoptotic (%) [7]: 77% and 75%
Population Fragmented Nuclei (%) [7]: 48% and 27%
Population Healthy Nuclei (%) [7]: 35% and 54%
Population Hoechst High Intensity Objects (%) [7]: 26% and 19%
Population Membrane Permeable-Phenotype (%) [7]: 5% and 4%
Population Mitochondria Different-Phenotype (%) [7]: 9% and 2%
Population Mitotic Cells (%) [7]: 22% and 25%
Population Normal (%) [7]: 73% and 80%
Population Pyknosed Nuclei (%) [7]: 15% and 18%
Population Tubulin-Different-Phenotype (%) [7]: 3% and 1%
Total Cell Count [7]: 394 and 248
Population Fragmented Nuclei (%) [8]: 60% and 80%
Population Healthy Nuclei (%) [8]: 31% and 17%
Population Hoechst High Intensity Objects (%) [8]: 37% and 27%
Population Membrane Permeable-Phenotype (%) [8]: 10% and 0%
Population Mitochondria Different-Phenotype (%) [8]: 10% and 0%
Population Normal (%) [8]: 62% and 72%
Population Tubulin-Different-Phenotype (%) [8]: 0%
Total Cell Count [8]: 103 and 151
